DSG3 Ab inh = blocks pemphigus antibody binding to human desmoglein-3; P32926; DSG3-coupled beads, scFv-anti-DSG3-GFP binding, flow cytometry; stronger effect = lower value; binding (percent of control), % at 10 µM; 310,000 tested, 0.48% active; AID 588358;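 active = binding more than 3 SD below its plate's average and above zero; inconclusive = below that plate limit but binding exactly zero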;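 note: hits lower antibody fragment binding to DSG3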
Target sequence (P32926 whole entry, looked up, the tested form may be a part): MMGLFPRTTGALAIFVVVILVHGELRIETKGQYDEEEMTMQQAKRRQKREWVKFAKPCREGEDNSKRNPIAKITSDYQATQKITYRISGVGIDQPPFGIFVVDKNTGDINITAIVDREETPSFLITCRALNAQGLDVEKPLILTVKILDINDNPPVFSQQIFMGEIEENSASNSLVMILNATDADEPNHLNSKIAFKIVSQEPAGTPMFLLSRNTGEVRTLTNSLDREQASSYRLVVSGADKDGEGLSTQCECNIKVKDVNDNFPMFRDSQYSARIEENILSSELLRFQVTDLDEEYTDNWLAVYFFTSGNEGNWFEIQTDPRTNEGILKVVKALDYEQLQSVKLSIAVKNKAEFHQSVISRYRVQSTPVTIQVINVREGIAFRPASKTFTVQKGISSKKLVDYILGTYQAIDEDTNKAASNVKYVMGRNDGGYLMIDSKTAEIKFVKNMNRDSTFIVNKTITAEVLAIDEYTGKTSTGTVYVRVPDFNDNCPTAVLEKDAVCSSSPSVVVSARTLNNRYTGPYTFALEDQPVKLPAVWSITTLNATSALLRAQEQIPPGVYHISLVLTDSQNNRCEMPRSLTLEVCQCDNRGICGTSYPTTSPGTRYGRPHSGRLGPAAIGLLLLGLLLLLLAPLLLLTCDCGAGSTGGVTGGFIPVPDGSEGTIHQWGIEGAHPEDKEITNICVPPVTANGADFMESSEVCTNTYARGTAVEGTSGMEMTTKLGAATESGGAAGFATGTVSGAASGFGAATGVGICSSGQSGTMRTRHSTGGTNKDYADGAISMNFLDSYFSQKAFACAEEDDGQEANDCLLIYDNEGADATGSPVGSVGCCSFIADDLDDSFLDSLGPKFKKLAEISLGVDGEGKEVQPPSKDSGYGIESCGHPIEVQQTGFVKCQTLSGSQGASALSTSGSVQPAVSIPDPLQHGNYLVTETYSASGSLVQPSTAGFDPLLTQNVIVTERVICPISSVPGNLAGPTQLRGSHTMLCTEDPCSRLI
T cell HTS = modulates CD8 T cell binding to vesicles | 2C CD8+ T cell-vesicle binding, flow cytometry; stronger effect = lower value | response (vesicle binding), % at 7 µM | 330,000 tested, 0.068% active;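 active = response, share of CD8 T cells binding vesicles, and their 90th percentile fluorescence all below set limits, cut at about 80% in these data, passing the limit was not always enough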;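 note: values below 100% mean blocked vesicle binding to the CD8+ T cells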
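Benchmarks: naked versus QL9-loaded vesicles / Assay system: purified 2C TCR transgenic mouse naive CD8+ T cells / Technique: high-throughput flow cytometry with anti-B7-1 and anti-CD8 staining / Timing: Cell–vesicle co-incubation 1.5 h at 37 °C, staining 20 min on ice / Read-out: percent CD8+ FL2 mean versus row control / Probe or stimulus: QL9-loaded Drosophila micro-vesicles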
Vif imaging = HIV Vif inhibition | HEK293T cells, Vif self-association by quenched fluorescence, imaging, 24 h | inhibition, % at 7.49 µM | 340,000 tested, 0.35% active | AID 602346; in the data active = inhibition above about 50%, passing the limit was not always enough; inconclusive = no clear call, values can overlap the other calls; inactive = below about 31%
Myeloid diff MLP = myeloid differentiation induction; ER-HoxA9 myeloid progenitors, lysozyme-GFP differentiation, flow cytometry; calls only at 10 µM; 360,000 tested, 1% active; AID 624256;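 active = normalized GFP-positive differentiation at or above the plate's own cutoff, the solvent-only control mean plus 3 SD; inconclusive = no clear call, values can overlap the other calls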;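 note: cells exposed to compound for four days before flow analysis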
A number is an active result; n = inactive; u = inconclusive; x = no result given; + = active, no number. A selection: hits, their analogues and other compounds. The true share with any hit is near 1.7%.

SMILES	DSG3 Ab inh	T cell HTS	Vif imaging	Myeloid diff MLP
O=C(NNC(=O)c1ccc(Cl)cc1Cl)Nc1ccccc1	n	n	n	n
c1ccc(-c2c[n+]3c(n2-c2ccccc2)CCC3)cc1	n	n	n	+
Cc1ccc(-n2c([O-])nc(-[n+]3ccccc3)c2C=O)cc1	n	n	51	n
CCOC(=O)C1CCN(c2nc3cc(OC)ccc3cc2C#N)CC1	n	n	n	n
O=C(Cc1c(F)c(F)c(F)c(F)c1F)Nc1nc(-c2ccccc2)cs1	n	n	n	n
COc1cc(C(=O)N/N=C/c2sccc2C)cc(OC)c1OC	n	x	75	x
Cc1ccc(CNC(=O)CN(c2cccc([N+](=O)[O-])c2)S(=O)(=O)c2ccccc2)cc1	n	n	n	n
CCN(CC)CCCNc1nc2cc(OC)c(OC)cc2c2nc(-c3ccccc3)nn12	n	n	n	n
Cc1ccc(Cl)cc1N1CCN(C(=O)c2cc3c(=O)n(C)c4ccccc4c3n2C)CC1	n	n	n	+
Cc1ccc(-c2cc(-c3ccc(Cl)cc3)c(C#N)c(N)n2)o1	n	n	n	n
Cc1ccc(NC(=S)N(CCCN2CCCC2)Cc2cccn2Cc2ccc(Cl)cc2)cc1C	n	n	n	n
Cc1cc(C)c2c(N)c(C(=O)Nc3ncc(C)s3)sc2n1	n	n	n	n
Cn1c(=O)[nH]c(=O)c2c1nc([N+](=O)[O-])n2Cc1ccccc1	n	n	99	u
CC(C)(C)C(=O)/C=c1\s/c(=C\c2ccc(-c3ccc([N+](=O)[O-])cc3)o2)c(=O)n1CC(=O)NC(N)=O	n	n	x	+
O=C(O)CCCN1C(=O)/C(=C\c2ccco2)SC1=S	n	x	n	n
O=C1c2ccccc2C(=O)N1CCCOc1ccccc1	n	n	n	n
Clc1ccc2c(-c3ccccc3)nc(-c3cccs3)nc2c1	x	x	x	n
O=S(=O)(c1ccccc1)c1nnn2c1nc(NC1CCN(Cc3ccccc3)CC1)c1cc(Cl)ccc12	n	n	n	u
Cc1ccc(S(=O)(=O)C(C#N)c2nc3ccccc3nc2N2CCCC2)cc1 (stereo unspecified)	n	n	n	+
Cc1ccc(/C=C2\SC(=O)N(CCNC(=O)C3CSC4(C)CCC(=O)N34)C2=O)cc1 (stereo unspecified)	n	n	n	n
CC(=O)C1=C(C)NC2=C(C(=O)c3ccccc32)C1c1ccccc1 (stereo unspecified)	n	n	n	n
Fc1ccc(CSc2ncnc3c2oc2ccccc23)cc1	69	n	n	n
CCOc1ccc(NC(=O)/C(C#N)=C/c2ccc(N3CCCC3)c(C)c2)cc1	n	n	u	+
COc1ccccc1OCCSc1nc2ccccc2n1CC(=O)O	n	x	x	n
CC/C(C)=N/NC(=O)c1[nH]c2ccc(C)cc2c1-c1ccccc1	n	n	n	+
SMILES	DSG3 Ab inh	T cell HTS	Vif imaging	Myeloid diff MLP
O=[N+]([O-])c1cc(-n2cnnn2)ccc1N1CCC(Cc2ccccc2)CC1	n	n	78	n
CN(Cc1ccccc1)C(=O)c1cccc(NC(=O)Cc2ccc(NC(=O)C3CCCN(C(=O)C4CCCC4)C3)cc2)c1 (stereo unspecified)	n	x	n	n
CC(C)NC(=O)CN1CCN(C(c2ccnc3ccccc23)c2nnnn2-c2ccc3c(c2)OCCO3)CC1 (stereo unspecified)	x	x	x	n
Cc1ccc(-c2nc3ccccc3s2)cc1NC(=O)c1cc(-n2cnnc2)ccc1Cl	76	n	n	n
COc1ccc(CNC(=O)c2ccc(Cl)c(S(=O)(=O)N3CCOCC3)c2)cc1OC	n	n	n	+
Cc1oc(-c2ccc(Cl)cc2)nc1CS(=O)CC(=O)NCc1ccccc1 (stereo unspecified)	67	n	n	u
O=C1C=CC2(C=C1)O[C@H](Cc1ccccc1)[C@@H](Cc1ccccc1)O2	n	x	n	+
COc1ccc(-c2coc3cc(O)ccc3c2=O)cc1	n	n	57	n
CC(=O)N1CCN(C2=NC(=O)/C(=C\c3cccs3)S2)CC1	n	n	n	n
COc1ccc(C[C@@H]2OC3(C=CC(=O)C=C3)O[C@H]2Cc2ccc(OC)cc2)cc1	n	x	69	+
O=C(CN(Cc1ccccc1)C(=O)CCC(=O)Nc1nccs1)NCC1CCCO1 (stereo unspecified)	0.3	n	n	n
CCOn1c(=O)c[n+]([O-])c2ccccc21	n	n	n	+
Cc1cc(OCC(=O)OCC(=O)Nc2cc(S(=O)(=O)N3CCOCC3)ccc2Cl)ccc1Cl	x	n	n	n
CC(C)Cn1c2nc3ccccc3nc2c2c(=O)n(CCN3CCOCC3)cnc21	n	n	n	+
CC1CCCCC1NC(=O)c1cc(Cl)nc2ccccc12 (stereo unspecified)	n	x	n	n
Nc1ncnc2c1ncn2[C@@H]1O[C@H](C(=O)N[C@H]2c3ccccc3C[C@H]2OC=O)[C@@H](O)[C@H]1O	x	x	x	n
Cc1ccc(-c2cc(-c3ccc4c(c3)OCO4)c(C#N)c(N)n2)o1	n	n	n	n
CC(C)c1ccc(C(=O)Nc2ccc(N3CCOCC3)cc2)cc1	n	n	n	+
CC(C)N1CCC1(C)C(=O)Nc1cccc(C#N)c1 (stereo unspecified)	x	x	n	n
Cc1ccc2nc(NC(=O)C3CCN(c4ncnc5sc(C)c(C)c45)CC3)sc2c1	86	n	x	x
Cc1ccc2c(c1)NC(=O)C(CC(=O)NCCCN1CCN(c3cc(Cl)ccc3C)CC1)O2 (stereo unspecified)	n	n	n	+
O=C(O)c1ccc(-n2cc(C(=O)c3ccccc3O)cn2)cc1	n	n	n	n
COc1cc(-c2nc3cc(C)ccn3c2NC2CCCCC2)ccc1-c1ccc(C(C)=O)cc1	n	n	n	+
COC(=O)c1c(C)[nH]c(C(=O)/C=C/c2ccccc2)c1C	n	n	n	+
COC(=O)C1CCN(C(=O)COC(=O)c2cc(-c3ccccc3)nc3ccc(OC)cc23)CC1	n	n	n	+
SMILES	DSG3 Ab inh	T cell HTS	Vif imaging	Myeloid diff MLP
COc1ccc(OCCCC(=O)Nc2ncn[nH]2)cc1	n	n	51	n
O=C1C(c2ccc(F)cc2)N(Cc2ccc3c(c2)OCO3)C(=O)CN1C1CCCCCC1 (stereo unspecified)	n	n	n	n
Clc1cccc(CNc2ccn3nc(-c4ccccc4Cl)cc3n2)c1	x	x	n	n
C/C(=N/NC(=O)NC12CC3CC(CC(C3)C1)C2)c1ccccc1	n	n	n	n
COc1cc(C(=O)Nc2sc3c(c2C(=O)O)CCC(C)C3)cc(OC)c1OC (stereo unspecified)	n	n	122	n
CCN(CC)C(=O)C1=C(C)N(CCC2=CCCCC2)C(=O)C(CC(=O)NCc2ccco2)C1 (stereo unspecified)	n	x	n	n
Cc1ccc(-c2cc(C(=O)NCc3ccc4c(c3)OCO4)[nH]n2)c(O)c1C	n	n	n	n
COc1ccc2oc(C(=O)OCC(=O)c3ccc4c(c3)OCCO4)c(C)c2c1	n	n	n	+
COc1cc(/C=C/C(=O)OCC(=O)N2CCCc3ccccc32)ccc1O	n	n	67.8	n
CC(C)C1C(=O)N(Cc2cn(CCC3OCCO3)nn2)CCS(=O)(=O)N1Cc1ccc(-c2ccc(F)cc2)cc1 (stereo unspecified)	n	x	n	n
Cn1cccc1-c1cc(C(=O)N/N=C/c2ccc([N+](=O)[O-])cc2)[nH]n1	n	n	70	n
Cc1ccc(S(=O)(=O)Nc2c(O)ccc3ccccc23)cc1	n	33	n	n
